In assay [1] the target is T1, Adenylate cyclase (Rattus norvegicus) (UniProt D4A3N4+P26770+Q04400+P26769+Q03343+P40146+Q8CFM9+P21932). The experiment in a line: Adenylate cyclase activity measured as percentage stimulation. In kind it is protein assay. Details: concentration or dose not given beside the values.
Assay [2] has as its target Adenylate cyclase. The experiment in a line: Adenylate cyclase activity measured as 50% inhibitory concentration. The format is protein assay.
Another assay has as its target Glucagon receptor (Rattus norvegicus, UniProt P30082). The experiment in a line: Glucagon receptor binding measured as 50% inhibitory concentration. Put shortly:
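Membranes (50 µg protein) were taken from the livers of male Sprague Dawley rats (200-250 g), purified on a sucrose gradient. […] Nonspecific binding was defined with excess unlabeled peptide and subtracted. Run in triplicate, repeated twice.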

For assay [3], the target named is Adenylate cyclase. Briefly: Adenylate cyclase activity measured as PA2. The format is protein assay.
Assay [4] has as its target T1, Adenylate cyclase (Rattus norvegicus). The experiment in a line: Adenylate cyclase activity measured as percentage stimulation at (20uM). The format is protein assay. Put shortly:
(§1)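 Rat liver plasma membranes (35 µg protein) incubated in 0.1 mL of 25 mM Tris (pH 7.5) with 0.4% BSA, 1 mM [α-32P]ATP, 5 mM MgCl2, GTP, 1 mM EDTA, 1 mM cAMP with [3H]cAMP tracer, and a phosphocreatine/creatine phosphokinase ATP-regenerating system. Labeled cAMP was isolated on Dowex cation-exchange and alumina columns.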

For assay [5] the target is unchanged. The experiment in a line: Adenylate cyclase activity measured as percentage stimulation at (1 uM). In kind it is protein assay. Put shortly: as §1
For assay [6] the target is unchanged. Briefly: Adenylate cyclase activity measured as percentage stimulation at 20 uM. In kind it is protein assay. Put shortly:
as §1

In general, EC50 refers to the concentration giving half of the maximal effect. For orientation: IC50 means the concentration at which inhibition is half-maximal. One may read the pA2 as a measure of antagonist potency on a negative log scale.

Each structure is given as a SMILES string. Where a SMILES comes first, the peptide text is derived from it. Bridges are numbered along the chain shown (N, C = ends).

Glucagon receptor, sequence (P30082 whole entry): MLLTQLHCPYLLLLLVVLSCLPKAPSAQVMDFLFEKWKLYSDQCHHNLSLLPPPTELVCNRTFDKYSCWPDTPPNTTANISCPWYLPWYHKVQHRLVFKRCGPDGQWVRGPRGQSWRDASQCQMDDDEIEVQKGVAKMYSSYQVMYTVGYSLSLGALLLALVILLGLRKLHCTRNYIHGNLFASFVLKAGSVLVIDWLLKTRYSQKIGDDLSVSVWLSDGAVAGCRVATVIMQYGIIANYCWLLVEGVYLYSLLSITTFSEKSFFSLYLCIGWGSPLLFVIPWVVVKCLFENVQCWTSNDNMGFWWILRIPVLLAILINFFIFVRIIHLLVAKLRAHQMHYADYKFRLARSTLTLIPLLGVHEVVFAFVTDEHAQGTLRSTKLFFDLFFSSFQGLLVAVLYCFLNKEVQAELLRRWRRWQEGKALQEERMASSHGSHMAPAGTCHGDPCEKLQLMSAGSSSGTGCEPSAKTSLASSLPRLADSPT

Turning to `CSCC[C@H](NC(=O)[C@H](CC(C)C)NC(=O)[C@H](Cc1c[nH]c2ccccc12)NC(=O)[C@H](CCC(N)=O)NC(=O)[C@@H](NC(=O)[C@H](Cc1ccccc1)NC(=O)[C@H](CC(=O)O)NC(=O)[C@H](CCC(N)=O)NC(=O)[C@H](C)NC(=O)[C@H](CCCN=C(N)N)NC(=O)[C@H](CCCN=C(N)N)NC(=O)[C@H](CO)NC(=O)[C@H](CC(=O)O)NC(=O)[C@H](CC(C)C)NC(=O)[C@H](Cc1ccc(O)cc1)NC(=O)[C@H](CCCCN)NC(=O)[C@H](CO)NC(=O)[C@H](Cc1ccc(O)cc1)NC(=O)[C@@H]1CCC(=O)NCCCC[C@H](NC(=O)CNC(=O)[C@H](CCC(N)=O)NC(=O)[C@H](CO)NC(=O)[C@@H](N)Cc2c[nH]cn2)C(=O)N[C@@H](Cc2ccccc2)C(=O)N[C@@H]([C@@H](C)O)C(=O)N[C@@H](CO)C(=O)N1)C(C)C)C(=O)N[C@@H](CC(N)=O)C(=O)N[C@H](C(=O)O)[C@@H](C)O` (H-HSQGKFTSEYSKYLDSRRAQDFVQWLMNT-OH; lactam 5-9), the Activity in assay [1] stood at 12%. The compound also showed an EC50 on Adenylate cyclase [2] of 390 nM. For the same compound, the IC50 on Glucagon receptor turned out to be 0.2 nM. The same compound yielded a pA2 on Adenylate cyclase [3] of 8.26.

Consider `CSCC[C@H](NC(=O)[C@H](CC(C)C)NC(=O)[C@H](Cc1c[nH]c2ccccc12)NC(=O)[C@H](CCC(N)=O)NC(=O)[C@@H](NC(=O)[C@H](Cc1ccccc1)NC(=O)[C@H](CC(=O)O)NC(=O)[C@H](CCC(N)=O)NC(=O)[C@H](C)NC(=O)[C@H](CCCN=C(N)N)NC(=O)[C@H](CCCN=C(N)N)NC(=O)[C@H](CO)NC(=O)[C@H](CC(=O)O)NC(=O)[C@H](CC(C)C)NC(=O)[C@H](Cc1ccc(O)cc1)NC(=O)[C@H](CCCCN)NC(=O)[C@H](CO)NC(=O)[C@H](Cc1ccc(O)cc1)NC(=O)[C@H](CC(=O)O)NC(=O)[C@H](CO)NC(=O)[C@@H]1CCC(=O)NCCCC[C@H](NC(=O)[C@H](CO)NC(=O)[C@@H](N)Cc2c[nH]cn2)C(=O)NCC(=O)N[C@@H]([C@@H](C)O)C(=O)N[C@@H](Cc2ccccc2)C(=O)N1)C(C)C)C(=O)N[C@@H](CC(N)=O)C(=O)N[C@H](C(=O)O)[C@@H](C)O` (H-HSKGTFESDYSKYLDSRRAQDFVQWLMNT-OH; lactam 3-7), for which, on Glucagon receptor, the IC50 turned out to be 6 nM. On Adenylate cyclase [3], this compound displayed a pA2 of 8.28.

For the compound `CSCC[C@H](NC(=O)[C@H](CC(C)C)NC(=O)[C@H](Cc1c[nH]c2ccccc12)NC(=O)[C@H](CCC(N)=O)NC(=O)[C@@H](NC(=O)[C@H](Cc1ccccc1)NC(=O)[C@H](CC(=O)O)NC(=O)[C@H](CCC(N)=O)NC(=O)[C@H](C)NC(=O)[C@H](CCCN=C(N)N)NC(=O)[C@H](CCCN=C(N)N)NC(=O)[C@H](CO)NC(=O)[C@H](CC(=O)O)NC(=O)[C@H](CC(C)C)NC(=O)[C@H](Cc1ccc(O)cc1)NC(=O)[C@@H]1CSSC[C@H](NC(=O)[C@H](Cc2ccccc2)NC(=O)[C@@H](NC(=O)CNC(=O)[C@H](CCC(N)=O)NC(=O)[C@H](CO)NC(=O)[C@@H](N)Cc2c[nH]cn2)[C@@H](C)O)C(=O)N[C@@H](CO)C(=O)N[C@@H](CC(=O)O)C(=O)N[C@@H](Cc2ccc(O)cc2)C(=O)N[C@@H](CO)C(=O)N1)C(C)C)C(=O)N[C@@H](CC(N)=O)C(=O)N[C@H](C(=O)O)[C@@H](C)O` (H-HSQGTFCSDYSCYLDSRRAQDFVQWLMNT-OH; disulfide 7-12), in assay [4], the Activity was determined as 53%. The EC50 on Adenylate cyclase [2] was determined as 5900 nM. In addition, the concentration for half-maximal inhibition (IC50) on Glucagon receptor turned out to be 558 nM.

In turn, `CSCC[C@H](NC(=O)[C@H](CC(C)C)NC(=O)[C@H](Cc1c[nH]c2ccccc12)NC(=O)[C@H](CCC(N)=O)NC(=O)[C@@H](NC(=O)[C@H](Cc1ccccc1)NC(=O)[C@H](CC(=O)O)NC(=O)[C@H](CCC(N)=O)NC(=O)[C@H](C)NC(=O)[C@H](CCCN=C(N)N)NC(=O)[C@H](CCCN=C(N)N)NC(=O)[C@H](CO)NC(=O)[C@H](CC(=O)O)NC(=O)[C@H](CC(C)C)NC(=O)[C@H](Cc1ccc(O)cc1)NC(=O)[C@H](CS)NC(=O)[C@H](CO)NC(=O)[C@H](Cc1ccc(O)cc1)NC(=O)[C@H](CC(=O)O)NC(=O)[C@H](CO)NC(=O)[C@H](CS)NC(=O)[C@H](Cc1ccccc1)NC(=O)[C@@H](NC(=O)CNC(=O)[C@H](CCC(N)=O)NC(=O)[C@H](CO)NC(=O)[C@@H](N)Cc1c[nH]cn1)[C@@H](C)O)C(C)C)C(=O)N[C@@H](CC(N)=O)C(=O)N[C@H](C(=O)O)[C@@H](C)O` (H-HSQGTFCSDYSCYLDSRRAQDFVQWLMNT-OH) showed an Activity in assay [4] of 100%. The compound also yielded an EC50 at Adenylate cyclase [2] of 59 nM.

In assay [5], `CSCC[C@H](NC(=O)[C@H](CC(C)C)NC(=O)[C@H](Cc1c[nH]c2ccccc12)NC(=O)[C@H](CCC(N)=O)NC(=O)[C@@H](NC(=O)[C@H](Cc1ccccc1)NC(=O)[C@H](CC(=O)O)NC(=O)[C@H](CCC(N)=O)NC(=O)[C@H](CS)NC(=O)[C@H](CCCN=C(N)N)NC(=O)[C@H](CCCN=C(N)N)NC(=O)[C@H](CO)NC(=O)[C@H](CC(=O)O)NC(=O)[C@H](CS)NC(=O)[C@H](Cc1ccc(O)cc1)NC(=O)[C@H](CCCCN)NC(=O)[C@H](CO)NC(=O)[C@H](Cc1ccc(O)cc1)NC(=O)[C@H](CC(=O)O)NC(=O)[C@H](CO)NC(=O)[C@@H](NC(=O)[C@H](Cc1ccccc1)NC(=O)[C@@H](NC(=O)CNC(=O)[C@H](CCC(N)=O)NC(=O)[C@H](CO)NC(=O)[C@@H](N)Cc1c[nH]cn1)[C@@H](C)O)[C@@H](C)O)C(C)C)C(=O)N[C@@H](CC(N)=O)C(=O)N[C@H](C(=O)O)[C@@H](C)O` (H-HSQGTFTSDYSKYCDSRRCQDFVQWLMNT-OH) returned an Activity of 100%. Further, on Adenylate cyclase [2], the EC50 is listed as 236 nM. This compound also had an IC50 on Glucagon receptor of 13.7 nM.

`CSCC[C@H](NC(=O)[C@H](CC(C)C)NC(=O)[C@H](Cc1c[nH]c2ccccc12)NC(=O)[C@H](CCC(N)=O)NC(=O)[C@@H](NC(=O)[C@H](Cc1ccccc1)NC(=O)[C@H](CC(=O)O)NC(=O)[C@H](CCC(N)=O)NC(=O)[C@@H]1CSSC[C@H](NC(=O)[C@H](Cc2ccc(O)cc2)NC(=O)[C@H](CCCCN)NC(=O)[C@H](CO)NC(=O)[C@H](Cc2ccc(O)cc2)NC(=O)[C@H](CC(=O)O)NC(=O)[C@H](CO)NC(=O)[C@@H](NC(=O)[C@H](Cc2ccccc2)NC(=O)[C@@H](NC(=O)CNC(=O)[C@H](CCC(N)=O)NC(=O)[C@H](CO)NC(=O)[C@@H](N)Cc2c[nH]cn2)[C@@H](C)O)[C@@H](C)O)C(=O)N[C@@H](CC(=O)O)C(=O)N[C@@H](CO)C(=O)N[C@@H](CCCN=C(N)N)C(=O)N[C@@H](CCCN=C(N)N)C(=O)N1)C(C)C)C(=O)N[C@@H](CC(N)=O)C(=O)N[C@H](C(=O)O)[C@@H](C)O` (H-HSQGTFTSDYSKYCDSRRCQDFVQWLMNT-OH; disulfide 14-19) had an Activity in assay [6] of 30%. On Adenylate cyclase [2], this compound yielded a concentration giving a half-maximal response (EC50) of 7500 nM. The compound also returned a 50% inhibitory concentration (IC50) at Glucagon receptor of 562 nM.

Consider `CSCC[C@H](NC(=O)[C@H](CC(C)C)NC(=O)[C@H](Cc1c[nH]c2ccccc12)NC(=O)[C@H](CCC(N)=O)NC(=O)[C@@H](NC(=O)[C@H](Cc1ccccc1)NC(=O)[C@H](CC(=O)O)NC(=O)[C@H](CCC(N)=O)NC(=O)[C@H](C)NC(=O)[C@H](CCCN=C(N)N)NC(=O)[C@@H]1CCC(=O)NCCCC[C@H](NC(=O)[C@H](CCCCN)NC(=O)[C@H](CO)NC(=O)[C@H](Cc2ccc(O)cc2)NC(=O)[C@H](CC(=O)O)NC(=O)[C@H](CO)NC(=O)[C@@H](NC(=O)[C@H](Cc2ccccc2)NC(=O)[C@@H](NC(=O)CNC(=O)[C@H](CCC(N)=O)NC(=O)[C@H](CO)NC(=O)[C@@H](N)Cc2c[nH]cn2)[C@@H](C)O)[C@@H](C)O)C(=O)N[C@@H](CC(C)C)C(=O)N[C@@H](CC(=O)O)C(=O)N[C@@H](CO)C(=O)N1)C(C)C)C(=O)N[C@@H](CC(N)=O)C(=O)N[C@H](C(=O)O)[C@@H](C)O` (H-HSQGTFTSDYSKKLDSERAQDFVQWLMNT-OH; lactam 13-17), for which the Activity in assay [1] stood at 85%. Moreover, the 50% effective concentration (EC50) at Adenylate cyclase [2] was 6.3 nM. The compound also showed an IC50 at Glucagon receptor of 1.7 nM.

Source of the values: ChEMBL document CHEMBL1134594 (J Med Chem, 2001).
